Each block holds one molecule with its values, some of them ahead of it.
Legend:
[1] = target: Calcium/calmodulin-dependent protein kinase type 1G (Homo sapiens) (UniProt Q96NX5); experiment: Inhibition of human recombinant CaMK1g at 500 nM related to control ULK1
[2] = target: Dual specificity mitogen-activated protein kinase kinase 2 (Homo sapiens) (UniProt P36507); experiment: Inhibition of human recombinant MAP2K2 at 500 nM in presence of ATP by radiometric assay relative to control
[3] = target: BDNF/NT-3 growth factors receptor (Homo sapiens) (UniProt Q16620); experiment: Inhibition of human recombinant TRKB at 500 nM in presence of ATP by radiometric assay relative to control
[4] = target: Transient receptor potential cation channel subfamily M member 7 (Homo sapiens) (UniProt Q96QT4); experiment: Inhibition of human recombinant ChaK1 at 15 nM in presence of ATP by radiometric assay relative to control
[5] = target: Serine/threonine-protein kinase Nek6 (Homo sapiens) (UniProt Q9HC98); experiment: Inhibition of human recombinant NEK6 at 15 nM related to control ULK1
[6] = target: Serine/threonine-protein kinase MARK1 (Homo sapiens) (UniProt Q9P0L2); experiment: Inhibition of human recombinant MARK1 at 15 nM related to control ULK1
[7] = target: Protein-tyrosine kinase 2-beta (Homo sapiens) (UniProt Q14289); experiment: Inhibition of human recombinant PYK2 at 15 nM in presence of ATP by radiometric assay relative to control
[8] = target: Serine/threonine-protein kinase 26 (Homo sapiens) (UniProt Q9P289); experiment: Inhibition of human recombinant MST4 at 15 nM related to control ULK1
[9] = target: T1, cAMP-dependent protein kinase catalytic subunit PRKX (Homo sapiens) (UniProt P51817); experiment: Inhibition of human recombinant PRKX at 15 nM in presence of ATP by radiometric assay relative to control
T1 sequence (whole entry): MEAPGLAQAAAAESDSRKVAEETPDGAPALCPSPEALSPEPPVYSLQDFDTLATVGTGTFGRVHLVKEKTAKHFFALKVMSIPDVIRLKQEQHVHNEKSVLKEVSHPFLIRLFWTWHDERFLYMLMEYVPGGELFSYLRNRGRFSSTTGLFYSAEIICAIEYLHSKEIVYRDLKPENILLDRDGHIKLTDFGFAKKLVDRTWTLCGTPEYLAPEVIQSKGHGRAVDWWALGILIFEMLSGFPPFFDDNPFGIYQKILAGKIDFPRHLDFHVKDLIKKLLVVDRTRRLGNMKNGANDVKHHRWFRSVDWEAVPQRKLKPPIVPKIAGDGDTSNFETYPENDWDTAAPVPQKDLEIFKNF

[10] = target: T2, Serine/threonine-protein kinase D3 (Homo sapiens) (UniProt O94806); experiment: Inhibition of human recombinant PKD3 at 15 nM in presence of ATP by radiometric assay relative to control
T2 sequence (whole entry): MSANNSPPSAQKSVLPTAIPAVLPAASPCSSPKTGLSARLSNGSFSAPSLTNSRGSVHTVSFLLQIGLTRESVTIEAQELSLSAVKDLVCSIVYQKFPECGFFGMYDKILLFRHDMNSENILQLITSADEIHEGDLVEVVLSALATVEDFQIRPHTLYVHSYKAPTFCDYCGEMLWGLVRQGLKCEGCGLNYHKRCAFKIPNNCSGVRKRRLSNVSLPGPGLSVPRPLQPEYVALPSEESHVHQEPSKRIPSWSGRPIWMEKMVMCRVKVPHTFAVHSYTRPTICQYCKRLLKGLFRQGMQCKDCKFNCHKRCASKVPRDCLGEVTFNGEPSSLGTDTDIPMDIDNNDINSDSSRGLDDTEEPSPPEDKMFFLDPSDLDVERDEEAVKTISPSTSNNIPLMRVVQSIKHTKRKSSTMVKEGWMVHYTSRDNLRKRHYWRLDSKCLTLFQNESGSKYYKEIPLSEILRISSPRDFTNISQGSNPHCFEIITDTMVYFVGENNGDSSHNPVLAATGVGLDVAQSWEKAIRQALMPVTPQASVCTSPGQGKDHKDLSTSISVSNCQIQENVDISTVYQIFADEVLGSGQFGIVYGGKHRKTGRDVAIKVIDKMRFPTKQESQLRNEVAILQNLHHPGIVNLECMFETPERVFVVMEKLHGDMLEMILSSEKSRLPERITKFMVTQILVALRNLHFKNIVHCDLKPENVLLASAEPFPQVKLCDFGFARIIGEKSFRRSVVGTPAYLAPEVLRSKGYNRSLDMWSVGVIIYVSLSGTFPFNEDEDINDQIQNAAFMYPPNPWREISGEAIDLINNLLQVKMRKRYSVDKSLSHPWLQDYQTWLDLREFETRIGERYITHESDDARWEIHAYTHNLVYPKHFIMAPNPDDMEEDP

[11] = target: T3, Serine/threonine-protein kinase Nek11 (Homo sapiens) (UniProt Q8NG66); experiment: Inhibition of human recombinant NEK11 at 15 nM in presence of ATP by radiometric assay relative to control
T3 sequence (whole entry): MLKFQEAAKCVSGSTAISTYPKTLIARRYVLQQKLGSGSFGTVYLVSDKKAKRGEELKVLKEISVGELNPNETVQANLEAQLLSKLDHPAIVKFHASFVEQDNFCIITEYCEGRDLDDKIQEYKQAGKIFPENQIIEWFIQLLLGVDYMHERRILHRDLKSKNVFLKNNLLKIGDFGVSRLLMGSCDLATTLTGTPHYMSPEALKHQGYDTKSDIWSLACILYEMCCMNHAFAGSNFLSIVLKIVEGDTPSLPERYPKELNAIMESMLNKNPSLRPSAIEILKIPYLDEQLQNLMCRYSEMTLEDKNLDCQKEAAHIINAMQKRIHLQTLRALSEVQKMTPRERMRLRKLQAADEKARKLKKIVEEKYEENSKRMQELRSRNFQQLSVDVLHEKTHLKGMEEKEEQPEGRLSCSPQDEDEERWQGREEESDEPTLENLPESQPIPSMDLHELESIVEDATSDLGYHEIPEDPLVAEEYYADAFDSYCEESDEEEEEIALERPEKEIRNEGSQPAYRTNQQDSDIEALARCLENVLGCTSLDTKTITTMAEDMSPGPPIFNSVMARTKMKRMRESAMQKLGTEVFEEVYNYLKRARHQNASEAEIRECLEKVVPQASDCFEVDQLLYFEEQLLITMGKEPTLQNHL

[12] = organism: Homo sapiens; experiment: Inhibition of human recombinant ABL at 40 nM related to control ULK1
Method in brief: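 Radiometric activity assays in a panel of 327 human recombinant kinases, each run in duplicate at one inhibitor concentration. Activity remaining is expressed as percent of vehicle control, and percent inhibition is calculated as 100% minus percent activity remaining.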

Chain of Dual specificity mitogen-activated protein kinase kinase 2 (Homo sapiens) (P36507 whole entry): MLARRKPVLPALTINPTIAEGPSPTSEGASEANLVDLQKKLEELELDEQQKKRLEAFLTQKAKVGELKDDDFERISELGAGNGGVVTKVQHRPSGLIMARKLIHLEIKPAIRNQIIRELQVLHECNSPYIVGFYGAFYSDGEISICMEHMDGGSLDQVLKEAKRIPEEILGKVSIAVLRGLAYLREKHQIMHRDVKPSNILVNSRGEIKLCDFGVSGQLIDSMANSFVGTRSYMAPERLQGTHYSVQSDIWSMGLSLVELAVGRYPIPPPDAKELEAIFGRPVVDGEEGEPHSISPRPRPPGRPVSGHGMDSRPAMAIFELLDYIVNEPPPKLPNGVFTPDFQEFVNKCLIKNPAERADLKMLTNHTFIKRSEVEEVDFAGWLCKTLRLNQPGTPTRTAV
Chain of Serine/threonine-protein kinase Nek6 (Homo sapiens) (Q9HC98 whole entry): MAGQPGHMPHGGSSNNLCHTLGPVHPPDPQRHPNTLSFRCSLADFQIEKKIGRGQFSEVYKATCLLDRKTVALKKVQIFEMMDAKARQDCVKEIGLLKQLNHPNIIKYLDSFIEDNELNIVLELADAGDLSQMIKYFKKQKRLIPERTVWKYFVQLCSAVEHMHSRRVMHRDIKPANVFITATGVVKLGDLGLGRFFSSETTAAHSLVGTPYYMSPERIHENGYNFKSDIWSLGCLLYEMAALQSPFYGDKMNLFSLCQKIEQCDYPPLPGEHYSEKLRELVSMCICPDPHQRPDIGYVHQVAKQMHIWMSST
Chain of Calcium/calmodulin-dependent protein kinase type 1G (Homo sapiens) (Q96NX5 whole entry): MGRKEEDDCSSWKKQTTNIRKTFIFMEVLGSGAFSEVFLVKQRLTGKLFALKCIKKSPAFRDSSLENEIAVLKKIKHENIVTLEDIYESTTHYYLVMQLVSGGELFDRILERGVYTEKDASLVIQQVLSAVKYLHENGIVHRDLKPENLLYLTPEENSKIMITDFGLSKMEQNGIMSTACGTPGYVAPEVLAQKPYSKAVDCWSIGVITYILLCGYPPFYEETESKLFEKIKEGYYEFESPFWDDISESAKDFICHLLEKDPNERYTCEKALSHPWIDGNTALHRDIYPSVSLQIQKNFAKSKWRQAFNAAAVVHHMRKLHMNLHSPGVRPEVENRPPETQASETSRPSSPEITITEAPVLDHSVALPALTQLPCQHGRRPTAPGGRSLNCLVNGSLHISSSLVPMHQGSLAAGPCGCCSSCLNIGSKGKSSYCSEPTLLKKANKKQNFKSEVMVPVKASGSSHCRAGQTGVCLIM
Chain of BDNF/NT-3 growth factors receptor (Homo sapiens) (Q16620 32-822 limits assumed): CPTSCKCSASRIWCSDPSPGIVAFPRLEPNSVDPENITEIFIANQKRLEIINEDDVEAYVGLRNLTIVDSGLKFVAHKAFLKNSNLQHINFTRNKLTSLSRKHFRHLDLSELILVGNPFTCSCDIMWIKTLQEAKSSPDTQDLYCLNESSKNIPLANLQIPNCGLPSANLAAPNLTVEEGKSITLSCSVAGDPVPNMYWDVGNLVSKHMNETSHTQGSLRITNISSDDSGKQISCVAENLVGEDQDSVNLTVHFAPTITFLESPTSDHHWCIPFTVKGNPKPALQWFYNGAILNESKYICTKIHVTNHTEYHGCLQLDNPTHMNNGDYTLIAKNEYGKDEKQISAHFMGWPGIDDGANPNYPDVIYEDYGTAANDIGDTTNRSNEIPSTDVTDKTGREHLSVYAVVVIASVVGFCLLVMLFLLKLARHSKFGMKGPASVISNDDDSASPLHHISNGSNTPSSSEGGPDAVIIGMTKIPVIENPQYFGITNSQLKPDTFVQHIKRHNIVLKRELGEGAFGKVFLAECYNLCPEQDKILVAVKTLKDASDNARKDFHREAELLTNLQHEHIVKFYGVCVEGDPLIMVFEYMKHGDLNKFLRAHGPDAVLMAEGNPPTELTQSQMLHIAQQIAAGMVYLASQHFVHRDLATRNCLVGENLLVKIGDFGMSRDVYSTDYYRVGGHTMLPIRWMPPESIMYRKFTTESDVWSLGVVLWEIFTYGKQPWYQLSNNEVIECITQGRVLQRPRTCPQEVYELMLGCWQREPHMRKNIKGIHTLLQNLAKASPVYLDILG
Chain of Serine/threonine-protein kinase MARK1 (Homo sapiens) (Q9P0L2 whole entry, looked up): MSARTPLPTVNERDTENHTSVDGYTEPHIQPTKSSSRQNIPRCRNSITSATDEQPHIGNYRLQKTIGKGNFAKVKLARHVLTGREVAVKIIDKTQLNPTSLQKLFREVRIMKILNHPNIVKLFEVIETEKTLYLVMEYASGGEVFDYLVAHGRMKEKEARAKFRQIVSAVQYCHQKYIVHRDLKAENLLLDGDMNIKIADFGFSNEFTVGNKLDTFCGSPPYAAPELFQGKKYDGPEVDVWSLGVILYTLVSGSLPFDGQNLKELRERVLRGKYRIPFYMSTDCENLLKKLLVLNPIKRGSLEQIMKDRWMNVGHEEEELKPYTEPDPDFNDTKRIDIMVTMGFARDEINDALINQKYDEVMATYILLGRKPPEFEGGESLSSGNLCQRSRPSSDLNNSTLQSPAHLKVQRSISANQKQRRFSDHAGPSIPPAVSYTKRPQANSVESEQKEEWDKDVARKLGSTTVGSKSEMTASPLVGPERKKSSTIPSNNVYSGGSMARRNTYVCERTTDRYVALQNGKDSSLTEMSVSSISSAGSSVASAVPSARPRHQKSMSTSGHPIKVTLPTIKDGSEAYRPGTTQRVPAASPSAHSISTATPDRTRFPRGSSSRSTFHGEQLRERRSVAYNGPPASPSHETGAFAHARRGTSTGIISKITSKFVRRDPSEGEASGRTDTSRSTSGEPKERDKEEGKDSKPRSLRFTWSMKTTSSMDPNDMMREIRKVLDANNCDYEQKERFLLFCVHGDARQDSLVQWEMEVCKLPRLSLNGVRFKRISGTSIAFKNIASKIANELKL
Chain of Protein-tyrosine kinase 2-beta (Homo sapiens) (Q14289 whole entry, looked up): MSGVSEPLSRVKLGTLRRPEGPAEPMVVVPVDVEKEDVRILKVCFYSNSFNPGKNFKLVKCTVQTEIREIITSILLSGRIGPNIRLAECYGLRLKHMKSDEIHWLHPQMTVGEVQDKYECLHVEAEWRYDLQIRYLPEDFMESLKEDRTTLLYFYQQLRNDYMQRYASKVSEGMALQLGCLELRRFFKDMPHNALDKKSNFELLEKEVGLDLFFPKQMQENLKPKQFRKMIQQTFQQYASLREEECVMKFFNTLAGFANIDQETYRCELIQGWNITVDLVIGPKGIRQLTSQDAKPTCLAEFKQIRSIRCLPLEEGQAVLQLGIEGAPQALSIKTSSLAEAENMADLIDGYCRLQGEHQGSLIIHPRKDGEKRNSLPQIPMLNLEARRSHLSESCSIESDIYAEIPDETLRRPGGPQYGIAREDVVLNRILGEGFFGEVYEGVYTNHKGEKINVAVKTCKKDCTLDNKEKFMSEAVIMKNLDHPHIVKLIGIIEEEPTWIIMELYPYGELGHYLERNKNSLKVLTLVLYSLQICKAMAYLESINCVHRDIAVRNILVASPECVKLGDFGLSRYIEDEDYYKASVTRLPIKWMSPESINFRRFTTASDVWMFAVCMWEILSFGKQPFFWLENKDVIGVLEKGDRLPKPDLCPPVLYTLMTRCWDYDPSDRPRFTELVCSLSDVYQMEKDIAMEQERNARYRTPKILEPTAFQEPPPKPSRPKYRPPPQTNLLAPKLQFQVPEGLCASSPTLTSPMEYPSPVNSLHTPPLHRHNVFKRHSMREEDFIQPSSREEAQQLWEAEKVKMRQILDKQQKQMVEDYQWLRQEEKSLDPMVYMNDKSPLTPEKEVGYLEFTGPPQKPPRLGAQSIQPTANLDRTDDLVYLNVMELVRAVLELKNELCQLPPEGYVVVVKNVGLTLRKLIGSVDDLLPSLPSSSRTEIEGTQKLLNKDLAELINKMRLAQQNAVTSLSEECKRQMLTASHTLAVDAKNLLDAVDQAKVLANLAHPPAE
Chain of Serine/threonine-protein kinase 26 (Homo sapiens) (Q9P289 2-416 limits assumed): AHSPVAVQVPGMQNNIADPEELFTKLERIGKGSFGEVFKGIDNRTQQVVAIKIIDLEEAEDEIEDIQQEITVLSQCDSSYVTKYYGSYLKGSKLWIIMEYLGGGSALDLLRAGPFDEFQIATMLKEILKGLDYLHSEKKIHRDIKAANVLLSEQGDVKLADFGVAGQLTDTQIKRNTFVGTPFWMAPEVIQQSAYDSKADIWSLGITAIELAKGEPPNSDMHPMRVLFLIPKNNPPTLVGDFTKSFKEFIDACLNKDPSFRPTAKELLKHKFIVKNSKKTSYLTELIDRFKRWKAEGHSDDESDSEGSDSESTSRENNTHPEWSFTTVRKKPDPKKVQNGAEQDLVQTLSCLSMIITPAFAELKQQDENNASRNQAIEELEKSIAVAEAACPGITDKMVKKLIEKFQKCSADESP

fold change (FC) [1]: 0.08
inhibition [2]: 0%
inhibition [3]: 48%
Compound: CNC(=O)c1ccccc1Oc1nc(Nc2cc(OC)c(OC)c(OC)c2)ncc1Br

inhibition [4]: 12%
fold change (FC) [5]: 0.01
fold change (FC) [6]: 0.61
inhibition [7]: 0%
fold change (FC) [8]: 0
inhibition [9]: 16%
inhibition [10]: 7%
inhibition [11]: 0%
Compound: CC(C)[C@H](NC(=O)c1cc(-c2cnn3cc(-c4ccc(OCCN5CCCCC5)cc4)cnc23)cs1)C(F)(F)F

fold change (FC) [12]: 0.16
Compound: O=C(N[C@@H](C1CC1)C(F)(F)F)c1cc(-c2cnn3cc(-c4ccc(F)cc4)cnc23)cs1
